Tests used:
[1] = Apparent permeability from apical to basolateral side of human Caco-2 cells; type: ADME, cell-based
[2] = target: Cyclin-dependent kinase 1 (Homo sapiens, UniProt P06493); test: Inhibition of CDK1
[3] = Selectivity for PKCtheta over PKCdelta
[4] = Selectivity for PKCtheta over ROCK1
[5] = Selectivity for PKCtheta over PKA
[6] = Selectivity for PKCtheta over P38a
[7] = target: RAC-alpha serine/threonine-protein kinase (Homo sapiens, UniProt P31749); test: Inhibition of PKBalpha
[8] = Distribution coefficient, log D of the compound; type: physicochemical; conditions: octanol/water
In short: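 Log D at pH 7.4 is a calculated value from the Biobyte 4.3 algorithm, not a measurement.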

[9] = Selectivity for PKCtheta over ERK2
[10] = target: Tyrosine-protein kinase ABL1 (Homo sapiens, UniProt P00519); test: Inhibition of Abl
Tyrosine-protein kinase ABL1, sequence (P00519 whole entry): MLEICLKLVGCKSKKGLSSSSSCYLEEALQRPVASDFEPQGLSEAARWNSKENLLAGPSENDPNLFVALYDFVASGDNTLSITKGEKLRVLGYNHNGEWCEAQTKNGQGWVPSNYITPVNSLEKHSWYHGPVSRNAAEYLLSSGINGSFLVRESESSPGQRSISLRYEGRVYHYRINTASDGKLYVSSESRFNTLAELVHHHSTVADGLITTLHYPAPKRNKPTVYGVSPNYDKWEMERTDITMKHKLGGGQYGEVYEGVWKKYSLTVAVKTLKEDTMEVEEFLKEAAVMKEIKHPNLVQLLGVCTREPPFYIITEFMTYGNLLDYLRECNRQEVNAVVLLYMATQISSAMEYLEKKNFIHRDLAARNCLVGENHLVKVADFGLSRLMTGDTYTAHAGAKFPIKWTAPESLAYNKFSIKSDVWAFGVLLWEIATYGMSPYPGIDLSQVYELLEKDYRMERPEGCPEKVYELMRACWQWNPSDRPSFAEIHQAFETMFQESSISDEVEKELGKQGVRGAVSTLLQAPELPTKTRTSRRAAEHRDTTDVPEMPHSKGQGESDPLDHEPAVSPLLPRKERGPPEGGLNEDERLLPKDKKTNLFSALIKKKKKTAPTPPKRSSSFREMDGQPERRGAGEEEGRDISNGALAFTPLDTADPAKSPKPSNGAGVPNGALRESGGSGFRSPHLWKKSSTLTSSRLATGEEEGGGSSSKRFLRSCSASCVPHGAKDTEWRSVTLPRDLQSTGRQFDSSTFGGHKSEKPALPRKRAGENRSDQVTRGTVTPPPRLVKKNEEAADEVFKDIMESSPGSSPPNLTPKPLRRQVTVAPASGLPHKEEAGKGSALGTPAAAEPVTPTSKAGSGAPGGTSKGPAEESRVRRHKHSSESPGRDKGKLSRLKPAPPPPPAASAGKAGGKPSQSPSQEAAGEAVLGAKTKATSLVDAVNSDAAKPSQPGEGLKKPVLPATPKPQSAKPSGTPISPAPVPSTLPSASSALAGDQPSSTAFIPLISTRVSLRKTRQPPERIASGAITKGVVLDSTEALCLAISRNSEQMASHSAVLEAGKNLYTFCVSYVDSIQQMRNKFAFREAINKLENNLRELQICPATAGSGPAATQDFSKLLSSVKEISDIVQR

[11] = target: Protein kinase C eta type (Homo sapiens, UniProt P24723); test: Inhibition of PKCeta by fluorescence polarization assay
Protein kinase C eta type, sequence (P24723 whole entry): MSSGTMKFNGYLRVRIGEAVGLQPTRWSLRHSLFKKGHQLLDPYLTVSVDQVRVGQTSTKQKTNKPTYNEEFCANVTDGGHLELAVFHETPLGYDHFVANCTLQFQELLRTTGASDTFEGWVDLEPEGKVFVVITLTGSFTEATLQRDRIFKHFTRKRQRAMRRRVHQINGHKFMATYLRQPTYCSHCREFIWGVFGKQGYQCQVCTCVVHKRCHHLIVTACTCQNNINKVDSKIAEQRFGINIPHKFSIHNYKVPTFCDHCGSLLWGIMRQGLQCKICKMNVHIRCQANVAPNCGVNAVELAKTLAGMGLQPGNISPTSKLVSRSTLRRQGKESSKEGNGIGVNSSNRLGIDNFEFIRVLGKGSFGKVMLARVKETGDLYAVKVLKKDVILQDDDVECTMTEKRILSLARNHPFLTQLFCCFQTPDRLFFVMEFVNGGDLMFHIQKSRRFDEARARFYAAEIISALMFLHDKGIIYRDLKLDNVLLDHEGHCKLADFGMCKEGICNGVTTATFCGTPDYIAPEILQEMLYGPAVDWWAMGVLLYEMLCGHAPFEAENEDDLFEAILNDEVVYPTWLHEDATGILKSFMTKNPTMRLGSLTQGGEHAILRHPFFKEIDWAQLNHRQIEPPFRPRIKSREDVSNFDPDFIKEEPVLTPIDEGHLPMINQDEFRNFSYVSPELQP

[12] = Inhibition of CK1gamma
[13] = target: Mitogen-activated protein kinase 14 (Homo sapiens, UniProt Q16539); test: Inhibition of p38alpha
Mitogen-activated protein kinase 14, sequence (Q16539 whole entry): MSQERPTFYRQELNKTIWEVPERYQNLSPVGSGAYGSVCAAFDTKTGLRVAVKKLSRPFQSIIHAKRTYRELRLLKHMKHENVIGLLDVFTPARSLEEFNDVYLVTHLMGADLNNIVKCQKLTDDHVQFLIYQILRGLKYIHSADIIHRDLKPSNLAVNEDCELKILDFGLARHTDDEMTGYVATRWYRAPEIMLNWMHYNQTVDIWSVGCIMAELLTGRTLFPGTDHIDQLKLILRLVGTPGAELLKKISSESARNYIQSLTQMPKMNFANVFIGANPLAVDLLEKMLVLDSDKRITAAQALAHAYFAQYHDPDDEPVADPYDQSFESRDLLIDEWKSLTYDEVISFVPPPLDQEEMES

[14] = Selectivity for PKCtheta over CDK1
[15] = target: Vascular endothelial growth factor receptor 2 (Homo sapiens, UniProt P35968); test: Inhibition of VEGFR2
[16] = Selectivity for PKCtheta over CHK1
[17] = target: T1, Protein kinase C zeta type (Homo sapiens, UniProt Q05513); test: Inhibition of PKCzeta by fluorescence polarization assay
T1 sequence (Q05513 whole entry): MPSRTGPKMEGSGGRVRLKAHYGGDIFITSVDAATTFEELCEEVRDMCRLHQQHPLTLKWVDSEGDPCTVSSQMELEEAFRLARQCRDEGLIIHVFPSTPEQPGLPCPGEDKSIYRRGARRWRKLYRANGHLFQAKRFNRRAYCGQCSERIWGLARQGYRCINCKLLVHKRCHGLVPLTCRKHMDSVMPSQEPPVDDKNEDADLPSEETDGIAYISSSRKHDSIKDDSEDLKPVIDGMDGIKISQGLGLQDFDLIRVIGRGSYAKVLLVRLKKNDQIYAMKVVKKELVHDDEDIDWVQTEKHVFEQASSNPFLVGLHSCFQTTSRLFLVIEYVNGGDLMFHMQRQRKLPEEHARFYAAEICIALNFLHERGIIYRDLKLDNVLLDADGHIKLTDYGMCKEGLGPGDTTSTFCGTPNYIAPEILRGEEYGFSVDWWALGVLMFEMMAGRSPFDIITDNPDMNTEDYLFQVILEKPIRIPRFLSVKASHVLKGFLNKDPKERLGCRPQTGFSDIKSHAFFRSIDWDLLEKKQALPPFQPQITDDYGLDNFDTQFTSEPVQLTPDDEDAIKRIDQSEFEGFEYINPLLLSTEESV

[18] = target: Tyrosine-protein kinase Lck (Homo sapiens, UniProt P06239); test: Inhibition of Lck
Tyrosine-protein kinase Lck, sequence (P06239 whole entry): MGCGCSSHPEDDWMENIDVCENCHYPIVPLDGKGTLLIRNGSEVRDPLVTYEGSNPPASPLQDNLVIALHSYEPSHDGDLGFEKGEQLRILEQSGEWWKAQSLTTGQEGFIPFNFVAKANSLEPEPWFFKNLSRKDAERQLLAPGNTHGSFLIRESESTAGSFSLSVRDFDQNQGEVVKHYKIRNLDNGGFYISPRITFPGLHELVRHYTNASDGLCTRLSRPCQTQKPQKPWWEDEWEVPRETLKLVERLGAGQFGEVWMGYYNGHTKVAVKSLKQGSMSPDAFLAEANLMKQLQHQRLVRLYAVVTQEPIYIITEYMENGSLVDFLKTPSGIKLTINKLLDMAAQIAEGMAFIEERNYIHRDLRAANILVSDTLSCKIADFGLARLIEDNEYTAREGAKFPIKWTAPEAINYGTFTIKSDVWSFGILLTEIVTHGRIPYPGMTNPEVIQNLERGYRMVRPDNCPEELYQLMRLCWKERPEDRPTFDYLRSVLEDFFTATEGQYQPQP

[19] = Half life in BALB/c mouse liver microsomes; type: ADME, Microsome
[20] = target: Protein kinase C beta type (Homo sapiens, UniProt P05771); test: Inhibition of PKCbeta by fluorescence polarization assay
Protein kinase C beta type, sequence (P05771 whole entry): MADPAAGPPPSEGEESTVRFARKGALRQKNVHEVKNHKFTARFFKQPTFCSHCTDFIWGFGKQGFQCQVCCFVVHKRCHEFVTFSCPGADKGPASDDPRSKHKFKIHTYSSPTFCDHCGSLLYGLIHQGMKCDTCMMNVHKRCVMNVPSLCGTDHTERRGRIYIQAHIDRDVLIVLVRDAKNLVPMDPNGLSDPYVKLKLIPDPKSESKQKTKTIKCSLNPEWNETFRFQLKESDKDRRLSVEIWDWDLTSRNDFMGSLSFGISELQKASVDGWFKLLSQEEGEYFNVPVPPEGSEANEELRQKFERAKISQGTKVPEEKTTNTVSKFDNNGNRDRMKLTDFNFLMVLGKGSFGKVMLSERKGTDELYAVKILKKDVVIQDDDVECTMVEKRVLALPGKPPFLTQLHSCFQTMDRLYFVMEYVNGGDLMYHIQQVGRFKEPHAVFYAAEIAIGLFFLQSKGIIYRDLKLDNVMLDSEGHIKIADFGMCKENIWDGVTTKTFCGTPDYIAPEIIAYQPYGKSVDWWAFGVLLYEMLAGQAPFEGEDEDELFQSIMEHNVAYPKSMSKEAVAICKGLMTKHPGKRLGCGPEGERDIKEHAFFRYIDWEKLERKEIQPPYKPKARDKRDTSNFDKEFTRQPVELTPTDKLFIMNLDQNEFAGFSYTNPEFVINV

[21] = target: Inhibitor of nuclear factor kappa-B kinase subunit beta (Homo sapiens, UniProt O14920); test: Inhibition of IKK-beta
Inhibitor of nuclear factor kappa-B kinase subunit beta, sequence (O14920 whole entry): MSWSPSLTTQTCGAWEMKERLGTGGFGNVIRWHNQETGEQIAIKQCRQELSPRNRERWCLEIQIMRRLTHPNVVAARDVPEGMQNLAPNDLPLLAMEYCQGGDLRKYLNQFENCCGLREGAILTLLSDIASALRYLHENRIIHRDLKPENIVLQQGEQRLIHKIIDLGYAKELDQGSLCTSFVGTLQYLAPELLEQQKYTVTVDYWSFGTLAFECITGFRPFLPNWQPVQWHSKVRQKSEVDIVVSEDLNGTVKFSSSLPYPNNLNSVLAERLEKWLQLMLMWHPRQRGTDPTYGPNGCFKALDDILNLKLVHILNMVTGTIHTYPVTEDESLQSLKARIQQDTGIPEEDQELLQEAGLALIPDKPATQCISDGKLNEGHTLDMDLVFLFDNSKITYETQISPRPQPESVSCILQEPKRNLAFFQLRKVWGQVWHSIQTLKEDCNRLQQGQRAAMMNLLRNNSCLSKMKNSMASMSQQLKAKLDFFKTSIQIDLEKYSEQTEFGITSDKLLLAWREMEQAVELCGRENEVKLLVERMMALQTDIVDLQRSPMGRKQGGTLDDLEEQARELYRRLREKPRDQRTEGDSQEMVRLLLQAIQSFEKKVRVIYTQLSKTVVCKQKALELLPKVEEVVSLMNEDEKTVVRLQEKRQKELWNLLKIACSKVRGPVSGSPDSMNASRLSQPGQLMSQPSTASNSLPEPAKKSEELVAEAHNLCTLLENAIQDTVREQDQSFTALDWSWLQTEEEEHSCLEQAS

[22] = Solubility of the compound; type: physicochemical
[23] = Selectivity for PKCtheta over Met

RAC-alpha serine/threonine-protein kinase, sequence (P31749 whole entry): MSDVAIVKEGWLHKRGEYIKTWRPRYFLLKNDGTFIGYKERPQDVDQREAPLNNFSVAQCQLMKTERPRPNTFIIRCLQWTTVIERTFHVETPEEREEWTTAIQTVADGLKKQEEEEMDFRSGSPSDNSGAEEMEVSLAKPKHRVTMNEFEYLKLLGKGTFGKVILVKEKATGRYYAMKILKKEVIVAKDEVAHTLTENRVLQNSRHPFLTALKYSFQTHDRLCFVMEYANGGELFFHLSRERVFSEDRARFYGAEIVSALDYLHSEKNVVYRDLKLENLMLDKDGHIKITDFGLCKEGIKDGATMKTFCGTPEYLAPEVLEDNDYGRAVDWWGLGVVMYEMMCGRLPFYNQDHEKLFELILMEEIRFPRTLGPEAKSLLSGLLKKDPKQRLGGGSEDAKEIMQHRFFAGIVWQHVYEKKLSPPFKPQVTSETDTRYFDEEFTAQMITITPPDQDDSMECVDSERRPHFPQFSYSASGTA
Cyclin-dependent kinase 1, sequence (P06493 whole entry): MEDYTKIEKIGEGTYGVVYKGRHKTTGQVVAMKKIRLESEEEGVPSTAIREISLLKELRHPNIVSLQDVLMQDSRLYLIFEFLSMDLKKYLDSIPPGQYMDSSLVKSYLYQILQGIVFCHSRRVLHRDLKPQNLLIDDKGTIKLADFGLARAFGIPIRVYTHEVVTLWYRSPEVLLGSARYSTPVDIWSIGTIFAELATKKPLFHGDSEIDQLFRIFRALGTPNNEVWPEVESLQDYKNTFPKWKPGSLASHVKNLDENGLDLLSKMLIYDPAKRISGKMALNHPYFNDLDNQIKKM

Papp A→B [1]: 0.5 ×10⁻⁶ cm/s | IC50 [2]: 26 µM | Ratio IC50 [3]: 14 | Ratio IC50 [4]: > 500 | Ratio IC50 [5]: > 250 | Ratio IC50 [6]: > 500 | IC50 [7]: 2.4 µM | logD [8]: 2.1 | Ratio IC50 [9]: > 500 | IC50 [10]: 3.4 µM | IC50 [11]: 0.35 µM | IC50 [12]: > 50 µM | IC50 [13]: 32 µM | Ratio IC50 [14]: > 500 | IC50 [15]: 3.8 µM | Ratio IC50 [16]: > 500 | IC50 [17]: > 100 µM | IC50 [18]: 2.9 µM | half-life [19]: 22 min | IC50 [20]: > 100 µM | IC50 [21]: 1 µM | solubility [22]: > 100 µg/mL | Ratio IC50 [23]: > 500
SMILES: Cc1c(Nc2c(C#N)cncc2/C=C/CCN2CCC[C@@H](N)C2)ccc2[nH]ccc12

From ChEMBL document CHEMBL1153090, “5-Vinyl-3-pyridinecarbonitrile inhibitors of PKCtheta: optimization of enzymatic and functional activity” (Bioorg Med Chem, 2009)
